# Experiments:
# [1] = system: Staphylococcus epidermidis; test: Antibacterial activity against linezolid-resistant Staphylococcus epidermidis after 16 hrs by NCCLS agar dilution method; format: functional
# Method in brief: (§1)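 Agar dilution MIC. Stocks were 320 μg/mL in 50% aqueous DMSO, 2-fold serially diluted in sterile water, then diluted 10-fold into Mueller–Hinton agar to give 16–0.03125 μg/mL final. Organisms were grown in MH broth at 35 °C for 8 h and adjusted to 0.5 McFarland. They were spotted onto drug-containing plates with a multipoint inoculator and incubated at 35 °C for 16 h. Linezolid was the positive control.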
# [2] = system: Staphylococcus epidermidis; test: Antibacterial activity against methicillin-sensitive Staphylococcus epidermidis after 16 hrs by NCCLS agar dilution method; format: functional; method in brief: as §1
# [3] = system: Enterococcus faecium; test: Antibacterial activity against linezolid-resistant Enterococcus faecium after 16 hrs by NCCLS agar dilution method; format: functional; method in brief: as §1
# [4] = Clearance in Sprague-Dawley rat at 5 mg/kg, iv by LC-MS analysis; format: ADME, organism-based; design: dose 5 mg/kg, route intravenous; settings: in vivo
# Method in brief: (§2)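 Rats received the compound by intravenous injection, with oral dosing run in parallel. Clearance (CLz) is reported in L/h/kg. Elimination half-life (T1/2) is reported in h and was taken from the plasma concentration–time profile.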
# [5] = system: Enterococcus faecalis; test: Antibacterial activity against Enterococcus faecalis after 16 hrs by NCCLS agar dilution method; format: functional
# Method in brief: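 Agar dilution MIC per NCCLS, 6 E. faecalis strains. Stock was 320 μg/mL in 50% water/DMSO, serially 2-fold diluted in sterile water, then 10-fold into Mueller–Hinton agar to give 16–0.03125 μg/mL final. Inocula came from MH broth cultures grown 8 h at 35 °C, adjusted to 0.5 McFarland and spotted by multipoint inoculator. Plates were read after 16 h at 35 °C.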
# [6] = system: Staphylococcus aureus; test: Antibacterial activity against Staphylococcus aureus ATCC 29213 after 16 hrs by NCCLS agar dilution method; format: functional; settings: ATCC 29213, 16 h; method in brief: as §1
# [7] = system: Staphylococcus aureus; test: Antibacterial activity against methicillin-resistant Staphylococcus aureus after 16 hrs by NCCLS agar dilution method; format: functional; method in brief: as §1
# [8] = target: Voltage-gated inwardly rectifying potassium channel KCNH2 (Homo sapiens, UniProt Q12809)
# Sequence of Voltage-gated inwardly rectifying potassium channel KCNH2 (Q12809 whole entry): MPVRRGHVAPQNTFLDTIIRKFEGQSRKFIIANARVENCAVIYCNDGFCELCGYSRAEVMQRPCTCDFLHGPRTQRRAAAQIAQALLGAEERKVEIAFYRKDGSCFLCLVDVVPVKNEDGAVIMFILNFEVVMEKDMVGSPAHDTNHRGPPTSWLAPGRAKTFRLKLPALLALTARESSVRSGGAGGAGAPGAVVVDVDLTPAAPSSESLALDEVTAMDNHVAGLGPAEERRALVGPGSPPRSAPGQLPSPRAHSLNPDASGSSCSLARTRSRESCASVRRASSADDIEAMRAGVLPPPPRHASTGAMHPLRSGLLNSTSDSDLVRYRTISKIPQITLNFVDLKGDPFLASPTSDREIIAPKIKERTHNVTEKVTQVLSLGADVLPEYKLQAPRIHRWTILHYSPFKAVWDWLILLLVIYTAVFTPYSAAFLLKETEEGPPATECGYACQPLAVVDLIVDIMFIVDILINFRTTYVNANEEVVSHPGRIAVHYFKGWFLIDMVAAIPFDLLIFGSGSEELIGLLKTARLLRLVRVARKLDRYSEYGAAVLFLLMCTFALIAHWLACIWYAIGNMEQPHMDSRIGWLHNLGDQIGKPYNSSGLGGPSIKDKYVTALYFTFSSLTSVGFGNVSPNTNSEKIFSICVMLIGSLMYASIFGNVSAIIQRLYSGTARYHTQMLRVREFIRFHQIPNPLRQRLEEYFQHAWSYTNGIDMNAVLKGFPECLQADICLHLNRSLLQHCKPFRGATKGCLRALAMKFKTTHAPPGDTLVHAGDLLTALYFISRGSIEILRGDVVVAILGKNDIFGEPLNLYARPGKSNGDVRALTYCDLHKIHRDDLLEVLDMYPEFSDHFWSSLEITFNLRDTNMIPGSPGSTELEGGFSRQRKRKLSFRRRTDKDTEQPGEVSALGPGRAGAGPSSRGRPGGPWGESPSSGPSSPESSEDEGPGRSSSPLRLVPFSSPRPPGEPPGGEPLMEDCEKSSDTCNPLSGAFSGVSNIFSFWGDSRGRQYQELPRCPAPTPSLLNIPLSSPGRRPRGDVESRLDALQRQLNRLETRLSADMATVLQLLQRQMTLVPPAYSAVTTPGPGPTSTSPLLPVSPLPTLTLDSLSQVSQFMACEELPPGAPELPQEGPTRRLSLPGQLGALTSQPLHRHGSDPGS
# [9] = system: Enterococcus faecalis; test: Antibacterial activity against linezolid-resistant Enterococcus faecalis after 16 hrs by NCCLS agar dilution method; format: functional; method in brief: as §1
# [10] = system: Staphylococcus aureus; test: Antibacterial activity against linezolid-resistant Staphylococcus aureus after 16 hrs by NCCLS agar dilution method; format: functional; method in brief: as §1
# [11] = Oral bioavailability in Sprague-Dawley rat at 15 mg/kg; format: ADME, organism-based; settings: in vivo
# Method in brief: (§3)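 Rats were dosed orally or by intravenous injection. For prodrugs, all parameters were based on the active parent antibacterial detected in plasma, and each prodrug dose was also given as an equivalent parent dose. Parameters were Cmax, Tmax, elimination T1/2, AUC from the concentration–time curve, clearance and oral bioavailability F.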
# [12] = system: Staphylococcus aureus; test: Antibacterial activity against methicillin-sensitive Staphylococcus aureus after 16 hrs by NCCLS agar dilution method; format: functional; method in brief: as §1
# [13] = Cmax in Sprague-Dawley rat at 15 mg/kg, po by LC-MS analysis; format: ADME, organism-based; design: dose 15 mg/kg, route oral; settings: in vivo; method in brief: as §3
# [14] = Elimination half life in Sprague-Dawley rat at 5 mg/kg, iv by LC-MS analysis; format: ADME, organism-based; design: dose 5 mg/kg, route intravenous; settings: in vivo, read-out: beta t1/2 (converted); method in brief: as §2
# [15] = system: Staphylococcus epidermidis; test: Ratio of linezolid MIC to compound MIC for linezolid-resistant Staphylococcus epidermidis; format: functional
# Method in brief: (§4)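 Agar dilution per NCCLS, with linezolid tested alongside as control. Compounds were diluted 2-fold in sterile water, then 10-fold into Mueller–Hinton agar (final 16–0.03125 μg/mL). Strains (E. faecalis 3, E. faecium 3, S. aureus 3, S. epidermidis 1) were grown in MH broth at 35 °C for 8 h, adjusted to 0.5 McFarland, multipoint-inoculated, and incubated at 35 °C for 16 h. The ratio is linezolid MIC over compound MIC.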
# [16] = system: Enterococcus faecium; test: Ratio of linezolid MIC to compound MIC for linezolid-resistant Enterococcus faecium; format: functional; method in brief: as §4
# [17] = system: Staphylococcus epidermidis; test: Antibacterial activity against methicillin-resistant Staphylococcus epidermidis after 16 hrs by NCCLS agar dilution method; format: functional; method in brief: as §1
# [18] = AUC in Sprague-Dawley rat at 15 mg/kg, po by LC-MS analysis; format: ADME, organism-based; design: dose 15 mg/kg, route oral; settings: plasma
# Method in brief: (§5)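 Rats dosed orally or by intravenous injection. AUC is the area under the plasma concentration–time curve. For the prodrug entries, all PK values were based on the amount of the active parent antibacterial detected, not the administered prodrug.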
# [19] = Elimination half life in Sprague-Dawley rat at 15 mg/kg, po by LC-MS analysis; format: ADME, organism-based; design: dose 15 mg/kg, route oral; settings: in vivo, read-out: beta t1/2 (converted); method in brief: as §3
# [20] = system: Staphylococcus aureus; test: Ratio of linezolid MIC to compound MIC for linezolid-resistant Staphylococcus aureus; format: functional; method in brief: as §4
# [21] = system: Enterococcus faecalis; test: Ratio of linezolid MIC to compound MIC for linezolid-resistant Enterococcus faecalis; format: functional; method in brief: as §4
# [22] = Tmax in Sprague-Dawley rat at 15 mg/kg, po by LC-MS analysis; format: ADME, organism-based; design: dose 15 mg/kg, route oral; settings: in vivo; method in brief: as §3
# [23] = system: Streptococcus pneumoniae; test: Antibacterial activity against penicillin-resistant Streptococcus pneumoniae after 16 hrs by NCCLS agar dilution method; format: functional; method in brief: as §1
# [24] = AUC in Sprague-Dawley rat at 5 mg/kg, iv by LC-MS analysis; format: ADME, organism-based; design: dose 5 mg/kg, route intravenous; settings: plasma; method in brief: as §5
# [25] = Tmax in Sprague-Dawley rat at 10 mg/kg, po by LC-MS analysis; format: ADME, organism-based; design: dose 10 mg/kg, route oral; settings: in vivo; method in brief: as §3
# [26] = Cmax in Sprague-Dawley rat at 10 mg/kg, po by LC-MS analysis; format: ADME, organism-based; design: dose 10 mg/kg, route oral; settings: in vivo; method in brief: as §3
# [27] = Elimination half life in Sprague-Dawley rat at 5.6 mg/kg, iv by LC-MS analysis; format: ADME, organism-based; design: dose 5.6 mg/kg, route intravenous; settings: in vivo, read-out: beta t1/2 (converted); method in brief: as §3
# [28] = Elimination half life in Sprague-Dawley rat at 10 mg/kg, po by LC-MS analysis; format: ADME, organism-based; design: dose 10 mg/kg, route oral; settings: in vivo, read-out: beta t1/2 (converted); method in brief: as §3
# [29] = system: Rattus norvegicus; test: AUC in Sprague-Dawley rat at 10 mg/kg, po by LC-MS analysis; format: ADME, organism-based, Plasma; design: dose 10 mg/kg, route oral; settings: in vivo; method in brief: as §3
# [30] = system: Rattus norvegicus; test: Oral bioavailability in Sprague-Dawley rat at 10 mg/kg; format: ADME, organism-based; settings: in vivo; method in brief: as §3
# [31] = system: Rattus norvegicus; test: AUC in Sprague-Dawley rat at 5.6 mg/kg, iv by LC-MS analysis; format: ADME, organism-based, Plasma; design: dose 5.6 mg/kg, route intravenous; settings: in vivo; method in brief: as §3
SMILES,MIC [1] [µg/mL],MIC [2] [µg/mL],MIC [3] [µg/mL],MIC [5] [µg/mL],MIC [6] [µg/mL],MIC [7] [µg/mL],IC50 [8] [µM],MIC [9] [µg/mL],MIC [10] [µg/mL],MIC [12] [µg/mL],MIC [17] [µg/mL],MIC [23] [µg/mL],further results
CN1C[C@@H](c2ccc(-c3ccc4c(c3)OC[C@H]3[C@H](CO)OC(=O)N43)cn2)OC1=O,2,0.25,2,1,0.5,0.5,> 40,2,4,0.5,0.25,0.5,clearance [4]: 53.7 mL/min/kg; bioavailability [11]: 44.8%; Cmax [13]: 809 ng/mL; half-life [14]: 2.51 h; Ratio [15]: 4; Ratio [16]: 4; AUC [18]: 2170 ng·h/mL; half-life [19]: 1.93 h; Ratio [20]: 4; Ratio [21]: 4; Tmax [22]: 1 h; AUC [24]: 1560 ng·h/mL
O=C1OC(CO)CN1c1ccc(-c2ccc3c(c2)OC[C@H]2[C@H](CO)OC(=O)N32)cn1 (stereo partly drawn),4,0.25,4,0.5,0.5,0.5,> 40,4,8,0.5,0.5,0.5,Tmax [25]: 0.38 h; Cmax [26]: 332 ng/mL; half-life [27]: 1.08 h; half-life [28]: 2.25 h; AUC [29]: 1491 ng·h/mL; F [30]: 27.5%; AUC [31]: 2800 ng·h/mL

# — ChEMBL document CHEMBL2321795, “Solubility-driven optimization of (pyridin-3-yl) benzoxazinyl-oxazolidinones leading to a promising antibacterial agent” (J Med Chem, 2013)
